Laboratory results: ChEMBL document CHEMBL4251593, “Nontoxic combretafuranone analogues with high in vitro antibacterial activity” (Eur J Med Chem, 2018)
Converted amounts (≈) assume the structure as drawn. The source made the active and inactive calls. The calls are words filed in the database; no cut-off is given here.

Tests used:
[1] = test system: Klebsiella pneumoniae; assay: Antibacterial activity against Klebsiella pneumoniae HK11750/08 clinical isolate after 48 hrs by microdilution assay; assay type: functional; conditions: HK11750/08, 48 h
[2] = test system: Clavispora lusitaniae; assay: Antifungal activity against Candida lusitaniae 2446/I clinical isolate up to 1 mM after 24 to 48 hrs by microdilution assay; assay type: functional, organism-based
Summary of the method: (§1)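 Fungal microdilution following modified CLSI M27-A3/M38-A2, in RPMI 1640 with L-glutamine and 0.165 M MOPS at pH 7.0, with DMSO no more than 2% final. Compounds were 2-fold serially diluted from 2000 to 0.488 µmol/l. The inoculum was 5×10^3 cfu/ml. Incubation was at 35 °C, read visually at 24/48 h (T. mentagrophytes at 72/120 h). MIC was IC80 for yeasts and IC50 for filamentous fungi, determined twice in duplicate.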

[3] = test system: Staphylococcus epidermidis; assay: Antibacterial activity against Staphylococcus epidermidis HK6966/08 clinical isolate after 24 hrs by microdilution assay; assay type: functional; conditions: HK6966/08, 24 h
[4] = test system: Candida albicans; assay: Antifungal activity against Candida albicans ATCC 90028 up to 1 mM after 24 to 48 hrs by microdilution assay; assay type: functional, organism-based; summary of the method: as §1
[5] = test system: Staphylococcus aureus; assay: Antibacterial activity against Staphylococcus aureus ATCC 6538 after 24 hrs by microdilution assay; assay type: functional; conditions: ATCC 6538, 24 h
[6] = test system: Trichosporon asahii; assay: Antifungal activity against Trichosporon asahii 1188 clinical isolate up to 1 mM after 24 to 48 hrs by microdilution assay; assay type: functional, organism-based; summary of the method: as §1
[7] = test system: Aspergillus fumigatus; assay: Antifungal activity against Aspergillus fumigatus 231 up to 1 mM after 24 to 48 hrs by microdilution assay; assay type: functional, organism-based; summary of the method: as §1
[8] = test system: Candida tropicalis; assay: Antifungal activity against Candida tropicalis 156 clinical isolate up to 1 mM after 24 to 48 hrs by microdilution assay; assay type: functional, organism-based; summary of the method: as §1
[9] = test system: Pichia kudriavzevii; assay: Antifungal activity against Candida krusei ATCC 6258 up to 1 mM after 24 to 48 hrs by microdilution assay; assay type: functional, organism-based; summary of the method: as §1
[10] = test system: Lichtheimia corymbifera; assay: Antifungal activity against Absidia corymbifera 272 up to 1 mM after 24 to 48 hrs by microdilution assay; assay type: functional, organism-based; summary of the method: as §1
[11] = test system: K562; assay: Cytotoxicity against human K562 cells assessed as reduction in cell viability after 48 hrs by ATPlite-based luminescent assay; conditions: K562, 48 h
Summary of the method: (§2)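 Cells were grown […] with 10% FBS, glutamax, NEAA and pen/strep at 37 °C, 5% CO2. Media were DMEM for RPE-1, HepG2 and BJ (BJ plus 10 ng/ml bFGF), F-12K for PC3, and IMDM for K562/HL-60. Cells were seeded at 500 per well and dosed from DMSO at 12 concentrations, 40 µM to 1 nM, in triplicate. After 48 h, intracellular ATP was read by luminescence. ED50 was obtained by variable-slope nonlinear regression.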

[12] = test system: Enterococcus sp.; assay: Antibacterial activity against Enterococcus sp. HK14365/08 clinical isolate after 48 hrs by microdilution assay; assay type: functional; conditions: HK14365/08, 48 h
[13] = test system: Pseudomonas aeruginosa; assay: Antibacterial activity against Pseudomonas aeruginosa ATCC 9027 after 24 hrs by microdilution assay; assay type: functional; conditions: ATCC 9027, 24 h
Summary of the method: (§3)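 Broth microdilution in Mueller-Hinton medium buffered to pH 7.4 (±0.2), with DMSO as diluent at no more than 2% final. Compounds were tested as 2-fold serial dilutions from 2000 to 0.488 µmol/l. The inoculum was 0.5 McFarland (1.5×10^8 cfu/ml). Plates were held at 37 °C and read visually at 24 and 48 h. MIC was taken as 95% growth inhibition versus control, determined twice in duplicate.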

[14] = test system: Nakaseomyces glabratus; assay: Antifungal activity against Candida glabrata 20/I clinical isolate up to 1 mM after 24 to 48 hrs by microdilution assay; assay type: functional, organism-based; summary of the method: as §1
[15] = test system: Pichia kudriavzevii; assay: Antifungal activity against Candida krusei E28 clinical isolate up to 1 mM after 24 to 48 hrs by microdilution assay; assay type: functional, organism-based; summary of the method: as §1
[16] = test system: PC-3; assay: Induction of apoptosis in human PC3 cells assessed as caspase 3/7 activity after 24 hrs by caspase-glo luminescent assay; assay type: cell-based; conditions: PC-3, 24 h
Summary of the method: (§4)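 Cells were seeded at 500 per well in their growth media and exposed to 12 concentrations from 40 µM to 1 nM, delivered from DMSO, in triplicate. After 24 h, caspase-3/7 activity was read by Caspase-Glo luminescence. Data were normalized and ED50 was fitted by variable-slope nonlinear regression.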

[17] = test system: Staphylococcus epidermidis; assay: Antibacterial activity against Staphylococcus epidermidis HK6966/08 clinical isolate after 48 hrs by microdilution assay; assay type: functional; conditions: HK6966/08, 48 h
[18] = test system: BJ; assay: Cytotoxicity against human BJ cells assessed as reduction in cell viability after 48 hrs by ATPlite-based luminescent assay; summary of the method: as §2
[19] = test system: Klebsiella pneumoniae; assay: Antibacterial activity against Klebsiella pneumoniae HK14368/08 clinical isolate after 24 hrs by microdilution assay; assay type: functional; conditions: HK14368/08, 24 h
[20] = test system: Staphylococcus aureus; assay: Antibacterial activity against methicillin-resistant Staphylococcus aureus HK5996/08 clinical isolate after 48 hrs by microdilution assay; assay type: functional; conditions: HK5996/08, 48 h
[21] = test system: Escherichia coli; assay: Antibacterial activity against Escherichia coli ATCC 8739 after 48 hrs by microdilution assay; assay type: functional; conditions: ATCC 8739, 48 h; summary of the method: as §3
[22] = test system: K562; assay: Induction of apoptosis in human K562 cells assessed as caspase 3/7 activity after 24 hrs by caspase-glo luminescent assay; assay type: cell-based; conditions: K562, 24 h; summary of the method: as §4
[23] = test system: Escherichia coli; assay: Antibacterial activity against Escherichia coli ATCC 8739 after 24 hrs by microdilution assay; assay type: functional; conditions: ATCC 8739, 24 h; summary of the method: as §3
[24] = test system: Candida albicans; assay: Antifungal activity against Candida albicans ATCC 44859 up to 1 mM after 24 to 48 hrs by microdilution assay; assay type: functional, organism-based; summary of the method: as §1
[25] = test system: MCF7; assay: Cytotoxicity against human MCF7 cells assessed as reduction in cell viability after 48 hrs by ATPlite-based luminescent assay; conditions: MCF7, 48 h
[26] = test system: PC-3; assay: Cytotoxicity against human PC3 cells assessed as reduction in cell viability after 48 hrs by ATPlite-based luminescent assay; conditions: PC-3, 48 h; summary of the method: as §2
[27] = test system: Staphylococcus aureus; assay: Antibacterial activity against Staphylococcus aureus ATCC 6538 after 48 hrs by microdilution assay; assay type: functional; conditions: ATCC 6538, 48 h
[28] = test system: Klebsiella pneumoniae; assay: Antibacterial activity against Klebsiella pneumoniae HK11750/08 clinical isolate after 24 hrs by microdilution assay; assay type: functional; conditions: HK11750/08, 24 h
[29] = test system: TERT-RPE1; assay: Induction of apoptosis in human RPE1 cells assessed as caspase 3/7 activity after 24 hrs by caspase-glo luminescent assay; assay type: cell-based; conditions: RPE-1, 24 h; summary of the method: as §4
[30] = test system: HL-60; assay: Induction of apoptosis in human HL60 cells assessed as caspase 3/7 activity after 24 hrs by caspase-glo luminescent assay; assay type: cell-based; conditions: HL-60, 24 h; summary of the method: as §4
[31] = test system: HL-60; assay: Cytotoxicity against human HL60 cells assessed as reduction in cell viability after 48 hrs by ATPlite-based luminescent assay; conditions: HL-60, 48 h; summary of the method: as §2
[32] = test system: Klebsiella pneumoniae; assay: Antibacterial activity against Klebsiella pneumoniae HK14368/08 clinical isolate after 48 hrs by microdilution assay; assay type: functional; conditions: HK14368/08, 48 h
[33] = test system: TERT-RPE1; assay: Cytotoxicity against human RPE1 cells assessed as reduction in cell viability after 48 hrs by ATPlite-based luminescent assay; conditions: RPE-1, 48 h; summary of the method: as §2
[34] = test system: Enterococcus sp.; assay: Antibacterial activity against Enterococcus sp. HK14365/08 clinical isolate after 24 hrs by microdilution assay; assay type: functional; conditions: HK14365/08, 24 h
[35] = test system: Candida parapsilosis; assay: Antifungal activity against Candida parapsilosis ATCC 22019 up to 1 mM after 24 to 48 hrs by microdilution assay; assay type: functional, organism-based; summary of the method: as §1
[36] = test system: Pseudomonas aeruginosa; assay: Antibacterial activity against Pseudomonas aeruginosa ATCC 9027 after 48 hrs by microdilution assay; assay type: functional; conditions: ATCC 9027, 48 h; summary of the method: as §3
[37] = test system: Trichophyton mentagrophytes; assay: Antifungal activity against Trichophyton mentagrophytes 445 up to 1 mM after 72 to 120 hrs by microdilution assay; assay type: functional, organism-based; summary of the method: as §1
[38] = test system: HepG2; assay: Cytotoxicity against human HepG2 cells assessed as reduction in cell viability after 48 hrs by ATPlite-based luminescent assay; conditions: HepG2, 48 h; summary of the method: as §2
[39] = test system: Staphylococcus aureus; assay: Antibacterial activity against methicillin-resistant Staphylococcus aureus HK5996/08 clinical isolate after 24 hrs by microdilution assay; assay type: functional; conditions: HK5996/08, 24 h
[40] = test system: HepG2; assay: Induction of apoptosis in human HepG2 cells assessed as caspase 3/7 activity after 24 hrs by caspase-glo luminescent assay; assay type: cell-based; conditions: HepG2, 24 h; summary of the method: as §4

Cc1ccc(C2=C(c3ccc(Br)cc3)C(=O)OC2CO)cc1 (stereo not given)
MIC95 [1]: > 500 µM
Activity [2]: inactive
MIC95 [3]: 62.5 µM (≈ 22.5 µg/mL)
Activity [4]: inactive
MIC95 [5]: 15.6 µM (≈ 5.61 µg/mL)
Activity [6]: inactive
Activity [7]: inactive
Activity [8]: inactive
Activity [9]: inactive
Activity [10]: inactive
IC50 [11]: 31.4 µM
MIC95 [12]: > 500 µM
MIC95 [13]: > 500 µM
Activity [14]: inactive
Activity [15]: inactive
IC50 [16]: > 40 µM
MIC95 [17]: 62.5 µM (≈ 22.5 µg/mL)
IC50 [18]: > 40 µM
MIC95 [19]: > 500 µM
MIC95 [20]: 62.5 µM (≈ 22.5 µg/mL)
MIC95 [21]: > 500 µM
IC50 [22]: 46.7 µM
MIC95 [23]: > 500 µM
Activity [24]: inactive
IC50 [25]: > 40 µM
IC50 [26]: > 40 µM
MIC95 [27]: 15.6 µM (≈ 5.61 µg/mL)
MIC95 [28]: > 500 µM
IC50 [29]: > 40 µM
IC50 [30]: > 40 µM
IC50 [31]: 21.3 µM
MIC95 [32]: > 500 µM
IC50 [33]: > 40 µM
MIC95 [34]: 500 µM (≈ 180 µg/mL)
Activity [35]: inactive
MIC95 [36]: > 500 µM
Activity [37]: inactive
IC50 [38]: > 40 µM
MIC95 [39]: 62.5 µM (≈ 22.5 µg/mL)
IC50 [40]: > 40 µM

O=C1OC(CO)(CO)C(c2ccc(Br)cc2)=C1c1cccc(Cl)c1Cl
MIC95 [1]: > 500 µM
Activity [2]: inactive
MIC95 [3]: 62.5 µM (≈ 27.8 µg/mL)
Activity [4]: inactive
MIC95 [5]: 15.6 µM (≈ 6.94 µg/mL)
Activity [6]: inactive
Activity [7]: inactive
Activity [8]: inactive
Activity [9]: inactive
Activity [10]: inactive
IC50 [11]: > 40 µM
MIC95 [12]: > 500 µM
MIC95 [13]: > 500 µM
Activity [14]: inactive
Activity [15]: inactive
IC50 [16]: > 40 µM
MIC95 [17]: 250 µM (≈ 111 µg/mL)
IC50 [18]: > 40 µM
MIC95 [19]: > 500 µM
MIC95 [20]: > 500 µM
MIC95 [21]: > 500 µM
IC50 [22]: > 40 µM
MIC95 [23]: > 500 µM
Activity [24]: inactive
IC50 [25]: > 40 µM
IC50 [26]: > 40 µM
MIC95 [27]: 31.2 µM (≈ 13.9 µg/mL)
MIC95 [28]: > 500 µM
IC50 [29]: > 40 µM
IC50 [30]: > 40 µM
IC50 [31]: > 40 µM
MIC95 [32]: > 500 µM
IC50 [33]: > 40 µM
MIC95 [34]: > 500 µM
Activity [35]: inactive
MIC95 [36]: > 500 µM
Activity [37]: inactive
IC50 [38]: > 40 µM
MIC95 [39]: > 500 µM
IC50 [40]: > 40 µM
